Series [1] concerns the target 72 kDa type IV collagenase (Homo sapiens, UniProt P08253). Nature of the series: Inhibition of recombinant human MMP-2 assessed as substrate cleavage after 20 hrs by fluorescence assay. The essentials:
(§1)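 Enzyme inhibition IC50s derived from at least six measurements, standard errors normally <5% within an assay; a standard compound run to keep assay-to-assay variability within twofold.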

Series [2] has as its target T1, A disintegrin and metalloproteinase with thrombospondin motifs 5 (Homo sapiens, UniProt Q9UNA0).
T1 sequence (Q9UNA0 whole entry): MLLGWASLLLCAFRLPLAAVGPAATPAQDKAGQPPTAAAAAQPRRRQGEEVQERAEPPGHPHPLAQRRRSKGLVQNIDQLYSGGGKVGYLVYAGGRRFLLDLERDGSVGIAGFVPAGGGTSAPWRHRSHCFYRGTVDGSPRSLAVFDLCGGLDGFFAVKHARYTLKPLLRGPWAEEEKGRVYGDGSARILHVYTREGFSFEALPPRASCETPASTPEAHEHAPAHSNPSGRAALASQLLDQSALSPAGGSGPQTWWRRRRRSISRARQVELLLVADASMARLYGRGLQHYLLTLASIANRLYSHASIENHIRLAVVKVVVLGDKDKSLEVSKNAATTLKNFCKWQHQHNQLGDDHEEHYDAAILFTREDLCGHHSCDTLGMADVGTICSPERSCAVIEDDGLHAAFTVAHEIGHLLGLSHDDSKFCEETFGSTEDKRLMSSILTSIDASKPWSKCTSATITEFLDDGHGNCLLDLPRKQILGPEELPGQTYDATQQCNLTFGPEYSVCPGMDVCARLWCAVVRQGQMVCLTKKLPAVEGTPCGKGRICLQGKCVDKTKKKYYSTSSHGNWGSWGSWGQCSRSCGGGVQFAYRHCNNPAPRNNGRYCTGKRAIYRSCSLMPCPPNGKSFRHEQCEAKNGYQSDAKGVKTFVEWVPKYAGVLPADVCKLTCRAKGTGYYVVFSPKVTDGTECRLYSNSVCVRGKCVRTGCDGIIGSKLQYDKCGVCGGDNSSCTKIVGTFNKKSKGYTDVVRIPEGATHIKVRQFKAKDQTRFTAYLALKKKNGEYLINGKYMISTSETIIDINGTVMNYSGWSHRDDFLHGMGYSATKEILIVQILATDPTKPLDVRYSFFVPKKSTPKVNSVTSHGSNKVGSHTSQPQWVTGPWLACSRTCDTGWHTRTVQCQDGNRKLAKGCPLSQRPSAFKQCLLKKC
Nature of the series: Inhibition of ADAMTS-5 assessed as substrate cleavage after 16 hrs by fluorescence assay. The essentials:
as §1

Series [3] has as its target T2, A disintegrin and metalloproteinase with thrombospondin motifs 4 (Homo sapiens, UniProt O75173).
T2 sequence (O75173 whole entry): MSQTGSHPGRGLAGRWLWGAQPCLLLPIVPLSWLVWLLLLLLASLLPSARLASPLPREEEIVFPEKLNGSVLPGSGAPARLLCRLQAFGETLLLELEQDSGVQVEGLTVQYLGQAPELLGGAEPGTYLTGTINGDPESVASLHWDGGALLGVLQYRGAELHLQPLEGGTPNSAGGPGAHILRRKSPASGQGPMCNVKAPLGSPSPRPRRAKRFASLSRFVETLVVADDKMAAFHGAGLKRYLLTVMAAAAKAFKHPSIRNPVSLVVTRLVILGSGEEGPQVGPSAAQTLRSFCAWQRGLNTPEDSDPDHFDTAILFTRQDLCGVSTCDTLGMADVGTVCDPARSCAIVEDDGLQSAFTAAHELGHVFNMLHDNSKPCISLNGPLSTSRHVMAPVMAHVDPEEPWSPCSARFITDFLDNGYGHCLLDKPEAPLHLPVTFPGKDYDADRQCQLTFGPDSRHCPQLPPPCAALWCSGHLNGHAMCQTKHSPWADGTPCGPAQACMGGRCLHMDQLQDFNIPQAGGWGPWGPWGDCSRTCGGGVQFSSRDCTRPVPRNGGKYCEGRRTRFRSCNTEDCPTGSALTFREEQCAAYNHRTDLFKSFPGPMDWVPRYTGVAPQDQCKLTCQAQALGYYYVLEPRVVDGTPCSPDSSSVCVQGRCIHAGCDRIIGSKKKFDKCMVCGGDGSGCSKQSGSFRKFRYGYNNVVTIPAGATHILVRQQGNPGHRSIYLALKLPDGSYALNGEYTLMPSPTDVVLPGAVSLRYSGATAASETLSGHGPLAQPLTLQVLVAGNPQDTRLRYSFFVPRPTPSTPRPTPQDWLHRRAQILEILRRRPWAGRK
Nature of the series: Inhibition of ADAMTS-4 assessed as substrate cleavage after 16 hrs by fluorescence assay. A digest of the protocol:
as §1

Another series has as its target Collagenase 3 (Homo sapiens, UniProt P45452). Nature of the series: Inhibition of recombinant human MMP-13 assessed as substrate cleavage after 20 hrs by fluorescence assay. The essentials: as §1
A further series addresses Cytochrome P450 3A4 (Homo sapiens, UniProt P08684). Nature of the series: Inhibition of CYP3A4. The class given is ADME. The essentials:
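Inhibition of cytochrome P450 isoforms 1A2, 2C9, 2C19, 2D6 and 3A4, reported as pIC50.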

For another series, the target named is T3, Interstitial collagenase (Homo sapiens, UniProt P03956).
T3 sequence (P03956 whole entry): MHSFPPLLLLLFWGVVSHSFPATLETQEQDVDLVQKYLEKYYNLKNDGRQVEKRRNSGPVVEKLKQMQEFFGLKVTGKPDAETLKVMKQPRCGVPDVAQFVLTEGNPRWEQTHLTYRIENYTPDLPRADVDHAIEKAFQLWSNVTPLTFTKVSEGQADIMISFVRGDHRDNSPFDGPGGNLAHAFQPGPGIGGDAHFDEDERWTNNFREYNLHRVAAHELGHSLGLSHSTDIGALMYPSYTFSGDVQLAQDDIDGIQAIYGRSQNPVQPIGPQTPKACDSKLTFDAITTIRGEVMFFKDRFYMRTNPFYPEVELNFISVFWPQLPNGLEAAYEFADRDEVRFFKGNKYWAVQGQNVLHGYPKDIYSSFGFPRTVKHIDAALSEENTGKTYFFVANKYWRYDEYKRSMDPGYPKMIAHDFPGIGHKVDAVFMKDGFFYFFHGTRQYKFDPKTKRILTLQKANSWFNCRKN
The series can be described thus: Inhibition of recombinant human MMP-1 assessed as substrate cleavage after 20 hrs by fluorescence assay. A digest of the protocol:
as §1

The nature of series [4]: Intrinsic clearance in human liver microsomes. The class given is ADME, Microsome. A digest of the protocol:
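Human liver microsome metabolism; intrinsic clearance expressed as μL/min/mg, reported as mean of eight separate experiments.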
Background: Liver microsomes are vesicles of endoplasmic reticulum, rich in cytochrome P450 enzymes.

The target of series [5] is Matrix metalloproteinase-9 (Homo sapiens, UniProt P14780). Nature of the series: Inhibition of recombinant human MMP-9 assessed as substrate cleavage after 20 hrs by fluorescence assay. The essentials:
as §1

The target of series [6] is Matrix metalloproteinase-14 (Homo sapiens, UniProt P50281). The series can be described thus: Inhibition of recombinant human MMP-14 assessed as substrate cleavage after 20 hrs by fluorescence assay. A digest of the protocol: as §1

72 kDa type IV collagenase, sequence (P08253 whole entry): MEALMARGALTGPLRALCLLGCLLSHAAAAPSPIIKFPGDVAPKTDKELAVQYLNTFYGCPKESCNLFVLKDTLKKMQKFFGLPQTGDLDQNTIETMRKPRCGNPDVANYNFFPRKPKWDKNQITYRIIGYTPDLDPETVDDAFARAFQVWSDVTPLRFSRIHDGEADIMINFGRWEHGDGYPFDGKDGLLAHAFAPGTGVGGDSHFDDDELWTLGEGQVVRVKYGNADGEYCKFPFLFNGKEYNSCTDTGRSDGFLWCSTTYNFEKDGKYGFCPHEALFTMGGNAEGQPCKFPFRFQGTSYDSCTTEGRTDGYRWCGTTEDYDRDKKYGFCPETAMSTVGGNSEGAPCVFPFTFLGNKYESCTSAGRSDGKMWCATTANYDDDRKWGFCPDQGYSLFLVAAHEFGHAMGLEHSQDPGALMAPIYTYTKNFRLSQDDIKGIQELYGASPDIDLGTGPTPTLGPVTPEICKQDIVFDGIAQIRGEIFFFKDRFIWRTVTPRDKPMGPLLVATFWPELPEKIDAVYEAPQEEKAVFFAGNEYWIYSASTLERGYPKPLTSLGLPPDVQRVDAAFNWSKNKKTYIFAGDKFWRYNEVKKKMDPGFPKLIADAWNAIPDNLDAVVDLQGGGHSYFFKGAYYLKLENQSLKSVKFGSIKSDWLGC
Cytochrome P450 3A4, sequence (P08684 whole entry, canonical isoform): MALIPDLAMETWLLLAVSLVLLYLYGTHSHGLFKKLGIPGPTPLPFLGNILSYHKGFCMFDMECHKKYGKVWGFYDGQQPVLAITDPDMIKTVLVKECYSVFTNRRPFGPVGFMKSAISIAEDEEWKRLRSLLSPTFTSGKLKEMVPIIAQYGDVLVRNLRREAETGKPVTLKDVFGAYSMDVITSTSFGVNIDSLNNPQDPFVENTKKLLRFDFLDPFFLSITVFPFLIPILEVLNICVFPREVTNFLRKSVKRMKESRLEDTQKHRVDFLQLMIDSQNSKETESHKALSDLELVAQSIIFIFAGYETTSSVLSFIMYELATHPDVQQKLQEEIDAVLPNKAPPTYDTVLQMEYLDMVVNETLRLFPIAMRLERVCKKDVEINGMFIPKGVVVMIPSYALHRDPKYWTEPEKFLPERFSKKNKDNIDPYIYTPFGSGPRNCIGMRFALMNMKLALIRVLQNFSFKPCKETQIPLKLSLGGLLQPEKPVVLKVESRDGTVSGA
Matrix metalloproteinase-9, sequence (P14780 whole entry): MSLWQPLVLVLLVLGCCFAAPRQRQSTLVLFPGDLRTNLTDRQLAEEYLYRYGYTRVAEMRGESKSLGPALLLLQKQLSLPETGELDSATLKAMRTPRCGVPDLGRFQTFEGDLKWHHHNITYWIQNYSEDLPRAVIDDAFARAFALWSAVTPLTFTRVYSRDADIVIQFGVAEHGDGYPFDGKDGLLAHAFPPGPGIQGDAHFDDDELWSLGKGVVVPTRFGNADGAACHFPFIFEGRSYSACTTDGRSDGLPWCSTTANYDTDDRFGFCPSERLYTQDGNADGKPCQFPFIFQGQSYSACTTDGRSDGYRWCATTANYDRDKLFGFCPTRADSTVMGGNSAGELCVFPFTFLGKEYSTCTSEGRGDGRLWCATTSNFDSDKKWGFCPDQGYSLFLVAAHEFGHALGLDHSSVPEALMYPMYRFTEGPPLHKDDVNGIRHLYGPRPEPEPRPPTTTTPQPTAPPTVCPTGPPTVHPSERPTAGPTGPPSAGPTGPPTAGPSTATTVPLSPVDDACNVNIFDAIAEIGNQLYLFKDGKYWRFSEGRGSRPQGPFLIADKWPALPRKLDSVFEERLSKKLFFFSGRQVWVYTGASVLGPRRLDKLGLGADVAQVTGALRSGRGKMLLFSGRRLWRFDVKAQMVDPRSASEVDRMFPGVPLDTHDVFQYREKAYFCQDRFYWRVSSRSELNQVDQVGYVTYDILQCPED

Regarding `Cc1noc(C)c1CCC1CCN(S(=O)(=O)CC2(N(O)C=O)CCS(=O)(=O)CC2)CC1`, the IC50 is more than 10 µM in series [1]; 0.27 µM in series [2]; 0.016 µM in [3]; more than 10 µM at Collagenase 3; more than 10 µM against Cytochrome P450 3A4; more than 10 µM at Interstitial collagenase. Further, the IC50 in series [5] and in [6] was more than 10 µM in each case. This compound showed an intrinsic metabolic clearance (microsomal CLint) in series [4] of 4.9 µL/min/mg.
Turning to `CC(CS(=O)(=O)N1CCN(c2ccc(F)cc2)CC1)N(O)C=O` (racemic), the IC50 on Collagenase 3 was 0.154 µM; against Cytochrome P450 3A4 it was 1 µM; on Interstitial collagenase, more than 10 µM; in series [6], 0.226 µM.
Turning to `Cc1noc(C)c1CCC1CCN(S(=O)(=O)CC2(N(O)C=O)CCOC(C)(C)C2)CC1` (stereo not drawn), the half-maximal inhibitory concentration (IC50) is more than 10 µM in [1]; 0.25 µM in [2]; 0.0097 µM in series [3]; more than 10 µM on Collagenase 3; more than 10 µM on Cytochrome P450 3A4; more than 10 µM on Interstitial collagenase. The IC50 in series [5] and in [6] was more than 10 µM in each case. In series [4], this compound yielded a microsomal CLint of 12 µL/min/mg.
For the compound `Cc1noc(C)c1CCC1CCN(S(=O)(=O)CC2(N(O)C=O)CCN(C(=O)N3CCC3)CC2)CC1`, the IC50 was more than 10 µM in [1]; 0.48 µM in series [2]; 0.011 µM in series [3]; more than 10 µM on Collagenase 3; more than 10 µM on Interstitial collagenase; more than 10 µM in [5]. For the same compound, in [6], the 50% inhibitory concentration (IC50) was more than 10 µM. Moreover, the microsomal CLint in series [4] was 31 µL/min/mg.
On to `Cc1noc(C)c1CCC1CCN(S(=O)(=O)CC2(N(O)C=O)CCN(C(=O)C3CCC3)CC2)CC1`, for which the concentration for half-maximal inhibition (IC50) in series [1] is more than 10 µM; in series [2], 0.27 µM; in series [3], 0.01 µM; at Collagenase 3, more than 10 µM; on Cytochrome P450 3A4 it was more than 10 µM; at Interstitial collagenase, more than 10 µM. Moreover, the IC50 in [5] and in series [6] was more than 10 µM each time. Also, the intrinsic metabolic clearance (microsomal CLint) in [4] came to 65 µL/min/mg.
Regarding `CN1CCC(CS(=O)(=O)N2CCN(c3ccc(F)cc3)CC2)(N(O)C=O)CC1`, the IC50 in series [3] was 0.53 µM; at Collagenase 3, 0.57 µM; at Cytochrome P450 3A4, more than 10 µM; at Interstitial collagenase it was more than 6.7 µM; in series [6], 2.9 µM.
On to `Cc1cc(S(C)(=O)=O)ccc1CCC1CCN(S(=O)(=O)CC2(N(O)C=O)CCOCC2)CC1`, for which the IC50 was 3.3 µM in series [1]; 0.53 µM in series [2]; 0.0058 µM in [3]; 1.7 µM on Collagenase 3; more than 10 µM on Interstitial collagenase; more than 10 µM in [5]. Besides, the IC50 in [6] is more than 10 µM. The same compound registered an intrinsic metabolic clearance (microsomal CLint) in series [4] of 2 µL/min/mg.
For `Cc1noc(C)c1CCC1CCN(S(=O)(=O)CC2(N(O)C=O)CCN(S(C)(=O)=O)CC2)CC1`, the 50% inhibitory concentration (IC50) in [1] was more than 10 µM; in series [2], 0.31 µM; in series [3], 0.029 µM; at Collagenase 3 it was 4.6 µM; at Interstitial collagenase, more than 10 µM; in series [5], more than 10 µM. Moreover, the half-inhibitory concentration (IC50) in series [6] was more than 10 µM. For the same compound, the intrinsic clearance (microsomal CLint) in series [4] came to 6.5 µL/min/mg.
Regarding `CC(C)(CS(=O)(=O)N1CCN(c2ccc(F)cc2)CC1)N(O)C=O`, the IC50 was 0.092 µM in series [3]; 1.4 µM at Collagenase 3; more than 10 µM against Cytochrome P450 3A4; more than 10 µM on Interstitial collagenase; 1.4 µM in series [6].
As for `Cc1ncccc1CCC1CCN(S(=O)(=O)CC2(N(O)C=O)CCOCC2)CC1`, the half-inhibitory concentration (IC50) in [1] was 3.8 µM; in series [2] it was 5.4 µM; in series [3] it was 0.4 µM; at Collagenase 3 it was 2 µM; at Interstitial collagenase, more than 10 µM; in series [5] it was more than 10 µM. In series [6], the IC50 is 8 µM. The intrinsic clearance (microsomal CLint) in [4] was less than 2 µL/min/mg.
Turning to `Cc1ccncc1CCC1CCN(S(=O)(=O)CC2(N(O)C=O)CCOCC2)CC1`, the half-inhibitory concentration (IC50) in [1] is 3.5 µM; in series [2], 0.63 µM; in series [3], 0.11 µM; on Collagenase 3, 5.9 µM; on Interstitial collagenase it was more than 10 µM; in series [5], more than 10 µM. For the same compound, the IC50 in series [6] is more than 7.2 µM. In addition, in series [4], the microsomal CLint came to 3.4 µL/min/mg.
As to `Cc1ccccc1CCC1CCN(S(=O)(=O)CC2(N(O)C=O)CCOCC2)CC1`, the IC50 is 0.62 µM in series [1]; 0.031 µM in series [2]; 0.0056 µM in series [3]; more than 0.6 µM at Collagenase 3; more than 10 µM at Interstitial collagenase; more than 1.8 µM in series [5]. In [6], the IC50 is more than 0.77 µM. Moreover, the intrinsic metabolic clearance (microsomal CLint) in [4] was less than 2 µL/min/mg.
As for `Cc1cccnc1CCC1CCN(S(=O)(=O)CC2(N(O)C=O)CCOCC2)CC1`, the concentration for half-maximal inhibition (IC50) in series [1] was 1.1 µM; in series [2] it was 0.58 µM; in series [3], 0.1 µM; on Collagenase 3, 1.1 µM; on Interstitial collagenase, more than 10 µM; in [5] it was 8.5 µM. The IC50 in series [6] is 2.9 µM. The compound also returned a microsomal CLint in series [4] of 3.8 µL/min/mg.
Consider `Cc1noc(C)c1CCC1CCN(S(=O)(=O)CC2(N(O)C=O)CCCCCC2)CC1`, for which the IC50 in series [1] was more than 10 µM; in series [2], 1.5 µM; in series [3], 0.048 µM; at Collagenase 3 it was more than 10 µM; at Interstitial collagenase, more than 10 µM; in [5], more than 10 µM. Further, the half-inhibitory concentration (IC50) in series [6] is more than 10 µM. This compound displayed a microsomal CLint in [4] of 59 µL/min/mg.
As for `CC(=O)N1CCC(CS(=O)(=O)N2CCC(CCc3c(C)noc3C)CC2)(N(O)C=O)CC1`, the 50% inhibitory concentration (IC50) in [1] was more than 10 µM; in series [2] it was 0.82 µM; in [3] it was 0.024 µM; at Collagenase 3, more than 10 µM; on Interstitial collagenase, more than 10 µM; in series [5] it was more than 10 µM. Besides, the IC50 in series [6] is more than 10 µM. Also, the microsomal CLint in series [4] was less than 2 µL/min/mg.

Usually IC50 stands for the concentration that gives 50% inhibition. The term microsomal CLint denotes a measure of how fast metabolising enzymes remove a compound, apart from limits set by blood flow. A high value points to faster metabolism.

These data come from ChEMBL document CHEMBL1781898, “Orally active achiral N-hydroxyformamide inhibitors of ADAM-TS4 (aggrecanase-1) and ADAM-TS5 (aggrecanase-2) for the treatment of osteoarthritis” (Bioorg Med Chem Lett, 2011).
